High-throughput results deposited in PubChem BioAssay by several laboratories.
Redox H2O2 prof – compounds producing H2O2 with reducing agent – biochemical, NIH compound library profiling, artefact control for MLSCN library redox annotation, primary screen | DTT-dependent redox cycling H2O2, phenol red/HRP absorbance; 100% = 100 µM peroxide control, 0% = buffer | activation, % at 10 µM | hit rate 0.03% among 200,000 | AID 878;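 active means activation of at least 50% relative to the plate's high and low controls in the primary single-dose screen; inactive means activation below 50%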;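 further: compound incubated with DTT at 0.8 mM final as the reducing agent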
L major viab – reduces viability of Leishmania major promastigotes. resazurin fluorescence viability. inhibition, % at 10 µM. hit rate 9% among 200,000. AID 1063; in the data active means inhibition above about 50%;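 further: promastigotes grown with compound for 44 hours at 28 °C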
MPTP block – permeability transition pore inhibition; isolated mouse mitochondria, Ca2+ swelling absorbance, 30 min; inhibition, % at 10 µM; hit rate 1.4% among 360,000;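 active means inhibition of 50% or more, scaled per plate between neutral and stimulator controls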;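 further: 0% = DMSO wells given calcium and 100% = 1 mM EGTA wells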
T cruzi repl – blocks replication of Trypanosoma cruzi. hit rate 1.4% among 300,000. AID 1885. inhibition, % (no concentration beside the values). T. cruzi beta-gal in NIH3T3, luminescence, 90 h;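 active means mean inhibition across valid replicates above about 55%, limit read from the data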;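 further: signal also drops with host cell toxicity which is not excluded here; 0% = plate median of DMSO wells and 100% = zero luminescence signal; higher percent means less beta-gal luminescence so fewer parasites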
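System – NIH/3T3 host cells with β-galactosidase reporter T. cruzi · Doses – single 50 nL compound addition per well in DMSO · Reagent – 5000 T. cruzi trypomastigotes/well · Medium – Low-serum DMEM with 2% FBS · Timing – ≥90 h infection period, 3 h prior cell attachment · Evaluation – parasite load inhibition, % · Technique – GalScreen luminescence, 60 min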
Hep lipid drop – modulators of hepatic lipid droplet formation; AML12 mouse hepatocytes, oleate lipid droplets, BODIPY imaging; hit rate 0.4% among 240,000; inhibition, % at 6.5 µM; AID 1656;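 active means lipid droplet intensity inhibited by at least 50%, with more than 500 cells counted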
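material = mouse AML12 hepatocyte cell line, fixed after treatment | also added = 100 µM oleic acid challenge | doses = compound at 6.5 µM only | schedule = overnight exposure | technique = Image-based BODIPY and DAPI two-channel analysis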
* = called active by the depositor; · = no result shown. This excerpt belongs to a sample that is enriched for hits.

SMILES | Redox H2O2 prof | L major viab | MPTP block | T cruzi repl | Hep lipid drop
CCOC(=O)C(=CNc1ccc(C(O)(C(=O)OCC)C(F)(F)F)cc1C)C(=O)OCC (stereo not given) | -1 | 55* | 4 | 17 | -144
CSc1ccc(CNC(C)C(O)c2ccccc2)cc1 (stereo not given) | -1 | 84* | -2 | 12 | -30
C[C@@H]1CN([C@@H](C)CO)C(=O)CCCn2nncc2CO[C@H]1CN(C)C(=O)Oc1ccccc1 | · | · | -1 | · | ·
O=C1NC(=O)N(CCc2ccc(F)cc2)C(=O)/C1=C\C=C\c1ccccc1 | 0 | 100* | -5 | · | 2
O=C(COc1ccc(Cl)cc1)N1CCN(Cc2ccc([N+](=O)[O-])cc2)CC1 | 0 | 67* | 4 | 26 | -4
CC12C(C(=O)O)C1(c1ccccc1)C2C(=O)O (stereo not given) | · | · | -1 | · | ·
CC12Nc3ccccc3C(=O)N1Cc1cnnn1-c1ccccc12 (stereo not given) | · | · | -2 | · | ·
CN(C)CCSCc1nnc2n1-c1ccc(Cl)cc1C(c1ccccc1Cl)=NC2 | · | · | 0 | 42 | ·
COc1ccc(OC)c(N2C(=O)NC(=O)/C(=C/c3ccc([N+](=O)[O-])s3)C2=O)c1 | -1 | 97* | -1 | 65* | -2
CCOC(=O)N(C)c1ccc(C(O)(C(=O)OC)C(F)(F)F)cc1 (stereo not given) | 1 | 93* | 0 | 6 | -3
CCCCCCCCCCOC(=O)CCN1CC1 | · | · | 1 | · | ·
COc1ccc(OCC(=O)N2CCN(CC3CC4C=CC3C4)CC2)cc1 (stereo not given) | 0 | 87* | 0 | 24 | ·
CC1CC2CC(=O)CCC2(C)C2CCC3(C)C(O)CCC3C12 (stereo not given) | · | · | 0 | · | ·
Fc1ccc2c(c1)nnn2C1CCN(Cc2ccccc2)CC1 | 1 | 75* | -1 | -4 | 10
CC(C)CN1CCN(Cc2ccc(F)cc2Cl)CC1CCO (stereo not given) | · | · | 3 | -4 | -4
CC(C)N1CCN(Cc2cccc([N+](=O)[O-])c2)CC1 | 0 | -4 | -1 | 9 | -16
CN(C)c1ccc(/C=C/[N+](=O)[O-])cc1 | 0 | 32 | 11 | -1 | -9
COc1ccc(C2NCc3ccc4c(c3-n3cccc32)OCO4)cc1O (stereo not given) | 3 | 74* | · | -13 | -108
CC(=O)c1cccc(OCC(O)CN2CC=C(c3ccccc3)CC2)c1 (stereo not given) | 0 | 94* | 0 | 16 | ·
C=CCN1C(=O)/C(=C/c2ccc(Br)s2)C(=O)NC1=S | · | · | 2 | -10 | 1
CN1CCCC2c3ccccc3CCC21 (stereo not given) | · | · | -1 | · | ·
CCCCN1C(=O)NC(=O)C2(Cc3c(nc4c(C)cccn4c3=O)N3CCc4ccccc4C32)C1=O (stereo not given) | 3 | 96* | 7 | 32 | 32
COc1cccc(CNCCc2ccc3c(c2)OCO3)c1OC | · | · | 0 | 31 | 3
CN1CCC(N(C)c2ncnc3ccc(Br)cc23)CC1 | 1 | 52* | -2 | · | 10
CCN1CCN(C(=O)COc2ccc3oc4c(c3c2)CCCC4)CC1 | · | · | -1 | · | ·
SMILES | Redox H2O2 prof | L major viab | MPTP block | T cruzi repl | Hep lipid drop
C=CCN1C(=O)NC(=O)/C(=C/C=C/c2ccccc2)C1=O | -1 | 100* | 2 | -20 | -13
O=C1NC(=O)C(=Cc2cc(Cl)ccc2OCc2ccc(C(=O)O)cc2)C(=O)N1 | 0 | 94* | 0 | -20 | 14
O=C(NC1CCCCC1)N1Cc2ccccc2-n2nncc2C1 | · | · | -1 | · | ·
CCN(CC)c1ccc(CN(C)CCc2ccc(OC)c(OC)c2)cc1 | -3 | 63* | 2 | 61* | ·
CCOC(=O)COc1ccc2c(c1)c(C(C)=O)c(C)n2Cc1ccccc1 | -1 | 76* | 1 | -1 | 3
O=C(CNC(=O)c1cccc(Cl)c1)Nc1ccc(Br)cc1C(=O)c1ccccc1 | 1 | 59* | 20 | -6 | -14
O=C1C2CCN(CC2)C1Cc1ccccc1O (stereo not given) | -9 | -6 | · | -12 | ·
Cc1ccc(OP(=O)(Nc2cccc(C)c2)Oc2ccc(C)cc2)cc1 | · | · | 0 | 34 | -56
COC(=O)C1=C(c2cccc(OC)c2OC)C[C@@H]2CC[C@H]1N2C(=O)NCC1CC1 | · | · | -1 | -4 | ·
CCN1CCN(c2cc(N3CCCC3)c([N+](=O)[O-])cc2F)CC1 | 0 | 99* | 8 | 28 | -45
